Test results reported in publication PMC11847724 (Neoplasia (New York, N.Y.), 2025).
Like-named read-outs stand apart in the source and are kept apart here.

Key:
[1] = system: participants with advanced or metastatic solid tumors; format: in vivo, human
In short: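 Open-label, first-in-human 3 + 3 escalation in adults with recurrent, locally advanced or metastatic solid tumors lacking standard therapy. Test compound was given orally once daily from 25 up to 700 mg/day (modified Fibonacci steps) in 28-day cycles for 6 to 8 cycles, with no intrapatient escalation. The safety population was everyone dosed at least once. AEs were coded by MedDRA and graded by NCI CTCAE v4.03. DLT was assessed in cycle 1, and MTD was the highest dose with DLT in under one-third of a cohort.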

[2] = system: advanced or metastatic solid tumors; test: Tumor response by RECIST v1.1; format: in vivo, human; settings: RECIST v1.1, all doses
In short: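 Participants received daily oral test compound at 25 to 700 mg/day in 28-day cycles. Best observed response was listed per participant without statistical analysis.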

CNC(=O)c1ccccc1Nc1nc(Nc2ccc3c(c2OC)CCC[C@H](N2CCN(CCO)CC2)C3)ncc1Cl [ESK-440]
AE: Edema peripheral ([1]; 350 mg/day (n = 4)): 0 Number (%) of participants | AE: Fatigue ([1]; 350 mg/day (n = 4)): 2 (50) Number (%) of participants | AE: Nausea ([1]; 350 mg/day (n = 4)): 2 (50) Number (%) of participants | AE: Pyrexia ([1]; 350 mg/day (n = 4)): 1 (25) Number (%) of participants | AE: Vomiting ([1]; 350 mg/day (n = 4)): 1 (25) Number (%) of participants | Any AE ([1]; 350 mg/day (n = 4)): 4 (100) Number (%) of participants | Deaths ([1]; 350 mg/day (n = 4)): 0 Number (%) of participants | Grade 3-5 AE ([1]; 350 mg/day (n = 4)): 2 (50) Number (%) of participants | Other serious AEs ([1]; 350 mg/day (n = 4)): 1 (25) Number (%) of participants | Treatment-related AE ([1]; 350 mg/day (n = 4)): 3 (75) Number (%) of participants | Withdrawn from treatment due to AE ([1]; 350 mg/day (n = 4)): 1 (25) Number (%) of participants | AE: Cough ([1]; 500 mg/day (n = 6)): 1 (17) Number (%) of participants | AE: Decreased appetite ([1]; 500 mg/day (n = 6)): 2 (33) Number (%) of participants | AE: Diarrhea ([1]; 500 mg/day (n = 6)): 2 (33) Number (%) of participants | AE: Edema peripheral ([1]; 500 mg/day (n = 6)): 0 Number (%) of participants | AE: Fatigue ([1]; 500 mg/day (n = 6)): 2 (33) Number (%) of participants | AE: Nausea ([1]; 500 mg/day (n = 6)): 5 (83) Number (%) of participants | AE: Pyrexia ([1]; 500 mg/day (n = 6)): 2 (33) Number (%) of participants | AE: Vomiting ([1]; 500 mg/day (n = 6)): 5 (83) Number (%) of participants | Any AE ([1]; 500 mg/day (n = 6)): 6 (100) Number (%) of participants | Deaths ([1]; 500 mg/day (n = 6)): 0 Number (%) of participants | Grade 3-5 AE ([1]; 500 mg/day (n = 6)): 1 (17) Number (%) of participants | Other serious AEs ([1]; 500 mg/day (n = 6)): 1 (17) Number (%) of participants | Treatment-related AE ([1]; 500 mg/day (n = 6)): 5 (83) Number (%) of participants | Withdrawn from treatment due to AE ([1]; 500 mg/day (n = 6)): 2 (33) Number (%) of participants | participants reporting a DLT ([1]; 500 mg/day treatment group): 1 participants | AE: Cough ([1]; 700 mg/day (n = 5)): 0 Number (%) of participants | AE: Decreased appetite ([1]; 700 mg/day (n = 5)): 2 (40) Number (%) of participants | AE: Diarrhea ([1]; 700 mg/day (n = 5)): 1 (20) Number (%) of participants | AE: Edema peripheral ([1]; 700 mg/day (n = 5)): 1 (20) Number (%) of participants | AE: Fatigue ([1]; 700 mg/day (n = 5)): 4 (80) Number (%) of participants | AE: Nausea ([1]; 700 mg/day (n = 5)): 5 (100) Number (%) of participants | AE: Pyrexia ([1]; 700 mg/day (n = 5)): 0 Number (%) of participants | AE: Vomiting ([1]; 700 mg/day (n = 5)): 3 (60) Number (%) of participants | Any AE ([1]; 700 mg/day (n = 5)): 5 (100) Number (%) of participants | Deaths ([1]; 700 mg/day (n = 5)): 1 (20) Number (%) of participants | Grade 3-5 AE ([1]; 700 mg/day (n = 5)): 4 (80) Number (%) of participants | Other serious AEs ([1]; 700 mg/day (n = 5)): 0 Number (%) of participants | Treatment-related AE ([1]; 700 mg/day (n = 5)): 5 (100) Number (%) of participants | Withdrawn from treatment due to AE ([1]; 700 mg/day (n = 5)): 2 (40) Number (%) of participants | participants reporting a DLT ([1]; 700 mg/day treatment group): 2 participants | deaths considered by investigators related to ESK-440 ([1]; 4 deaths during study): None | AE cough ([1]; Overall (N = 32)): 16% | AE decreased appetite ([1]; Overall (N = 32)): 28% | AE diarrhea ([1]; Overall (N = 32)): 25% | AE fatigue ([1]; Overall (N = 32)): 53% | AE nausea ([1]; Overall (N = 32)): 53% | AE peripheral edema ([1]; Overall (N = 32)): 16% | AE pyrexia ([1]; Overall (N = 32)): 19% | AE vomiting ([1]; Overall (N = 32)): 38% | AE: Cough ([1]; Overall (N = 32)): 5 (16) Number (%) of participants | AE: Decreased appetite ([1]; Overall (N = 32)): 9 (28) Number (%) of participants | AE: Diarrhea ([1]; Overall (N = 32)): 8 (25) Number (%) of participants | AE: Edema peripheral ([1]; Overall (N = 32)): 5 (16) Number (%) of participants | AE: Fatigue ([1]; Overall (N = 32)): 17 (53) Number (%) of participants | AE: Nausea ([1]; Overall (N = 32)): 17 (53) Number (%) of participants | AE: Pyrexia ([1]; Overall (N = 32)): 6 (19) Number (%) of participants | AE: Vomiting ([1]; Overall (N = 32)): 12 (38) Number (%) of participants | Any AE ([1]; Overall (N = 32)): 31 (97) Number (%) of participants | Deaths ([1]; Overall (N = 32)): 4 (13) Number (%) of participants | Grade 3-5 AE ([1]; Overall (N = 32)): 15 (47) Number (%) of participants | Other serious AEs ([1]; Overall (N = 32)): 9 (28) Number (%) of participants | Withdrawn from treatment due to AE ([1]; Overall (N = 32)): 7 (22) Number (%) of participants | at least 1 AE ([1]; Overall (N = 32)): 97% | deaths reported during the study ([1]; Overall (N = 32)): 4 | grade 3+ AEs ([1]; Overall (N = 32)): 47% | withdrew from treatment due to AEs ([1]; Overall (N = 32)): 22% | nature of the DLT ([1]; all 3 cases, considered related to ESK-440): grade 3 nausea | participants reporting a DLT ([1]; all dose groups): Three | changes in vital signs, ECG findings, physical exam findings, pulmonary function tests ([1]; during the study): no clinically significant changes | decline in ECOG performance status ([1]; from baseline): 13 participants | QTcF value meeting protocol-defined DLT criterion (>500 msec) ([1]; in vivo): No patient | no change from baseline in ECOG performance status ([1]; in vivo): Nineteen | SAEs considered related to ESK-440 ([1]; of SAEs in nine participants, nausea): 1 | maximum tolerated dose (MTD) ([1]; oral, 28-day cycle, DLT in cycle 1): 500 mg/day | best overall response: stable disease [2]: 7 participants | complete or partial response [2]: No participant
